Assays:
Assay type in all cases: functional, Mesocricetus auratus
Syrian golden hamster [1] = assay: Antihyperlipidemic activity measured by glycerol level in golden syrian hamster at 100 mg/kg, po
Procedure, shortened: (§1)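 High-fat-diet hyperlipidemic male golden Syrian hamsters (120–130 g, n=8 per group) were dosed orally in water vehicle on days 4–10; water-only HFD hamsters served as controls. On day 10, nonfasted blood was drawn into tubes containing 120 µL NaF (4.5 mg/mL) and chilled to 0 C for 15 min. Glycerol and free fatty acids were assayed in this NaF plasma on a clinical chemistry analyser.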

Syrian golden hamster [2] = assay: Antihyperlipidemic activity measured by decrease in triglyceride level in golden syrian hamster at 100 mg/kg, po relative to control; design: scale not given: the % may be the effect or the level left
Procedure, shortened: (§2)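 Male golden Syrian hamsters (120–130 g), 8 per group, made hyperlipidemic on high fat diet with free access to diet and water throughout. Compound given orally in water from day 4 to day 10 (7 days); HFD hamsters given water only served as controls. On day 10, blood from nonfasted animals was drawn and cooled to 0 C for 15 min. Triglycerides, total cholesterol and HDL cholesterol were measured the same day in plasma without NaF using enzymatic kits.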

Syrian golden hamster [3] = assay: Antihyperlipidemic activity measured by free fatty acid level in golden syrian hamster at 100 mg/kg, po; procedure, shortened: as §1
Syrian golden hamster [4] = assay: Antihyperlipidemic activity measured by cholesterol level in golden syrian hamster at 100 mg/kg, po; procedure, shortened: as §2
Syrian golden hamster [5] = assay: Antihyperlipidemic activity measured by decrease in free fatty acid level in golden syrian hamster at 100 mg/kg, po relative to control; design: scale not given: the % may be the effect or the level left; procedure, shortened: as §1
Syrian golden hamster [6] = assay: Antihyperlipidemic activity measured by HDL/total cholesterol ratio in golden syrian hamster at 100 mg/kg, po; procedure, shortened: as §2
Syrian golden hamster [7] = assay: Antihyperlipidemic activity measured by increase in HDL level in golden syrian hamster at 100 mg/kg, po relative to control; procedure, shortened: as §2
Syrian golden hamster [8] = assay: Antihyperlipidemic activity measured by HDL level in golden syrian hamster at 100 mg/kg, po; procedure, shortened: as §2
Syrian golden hamster [9] = assay: Antihyperlipidemic activity measured by increase in cholesterol level in golden syrian hamster at 100 mg/kg, po relative to control; procedure, shortened: as §2
Syrian golden hamster [10] = assay: Antihyperlipidemic activity measured by decrease in HDL/total cholesterol ratio in golden syrian hamster at 100 mg/kg, po relative to control; design: scale not given: the % may be the effect or the level left; procedure, shortened: as §2
Syrian golden hamster [11] = assay: Antihyperlipidemic activity measured by triglyceride level in golden syrian hamster at 100 mg/kg, po; procedure, shortened: as §2
Syrian golden hamster [12] = assay: Antihyperlipidemic activity measured by increase in glycerol level in golden syrian hamster at 100 mg/kg, po relative to control; procedure, shortened: as §1
Syrian golden hamster [13] = assay: Antihyperlipidemic activity measured by decrease in cholesterol level in golden syrian hamster at 100 mg/kg, po relative to control; design: scale not given: the % may be the effect or the level left; procedure, shortened: as §2
Syrian golden hamster [14] = assay: Antihyperlipidemic activity measured by increase in HDL/total cholesterol ratio in golden syrian hamster at 100 mg/kg, po relative to control; procedure, shortened: as §2
Syrian golden hamster [15] = assay: Antihyperlipidemic activity measured by increase in free fatty acid level in golden syrian hamster at 100 mg/kg, po relative to control; procedure, shortened: as §1
Syrian golden hamster [16] = assay: Antihyperlipidemic activity measured by increase in HDL level in golden syrian hamster at 25 mg/kg relative to control; procedure, shortened: as §2
Syrian golden hamster [17] = assay: Antihyperlipidemic activity measured by HDL/total cholesterol ratio in golden syrian hamster at 25 mg/kg; procedure, shortened: as §2
Syrian golden hamster [18] = assay: Antihyperlipidemic activity measured by decrease in triglyceride level in golden syrian hamster at 25 mg/kg relative to control; design: scale not given: the % may be the effect or the level left; procedure, shortened: as §2
Syrian golden hamster [19] = assay: Antihyperlipidemic activity measured by decrease in glycerol level in golden syrian hamster at 25 mg/kg relative to control; design: scale not given: the % may be the effect or the level left; procedure, shortened: as §1
Syrian golden hamster [20] = assay: Antihyperlipidemic activity measured by triglyceride level in golden syrian hamster at 25 mg/kg; procedure, shortened: as §2
Syrian golden hamster [21] = assay: Antihyperlipidemic activity measured by decrease in free fatty acid level in golden syrian hamster at 25 mg/kg relative to control; design: scale not given: the % may be the effect or the level left; procedure, shortened: as §1
Syrian golden hamster [22] = assay: Antihyperlipidemic activity measured by HDL level in golden syrian hamster at 25 mg/kg; procedure, shortened: as §2
Syrian golden hamster [23] = assay: Antihyperlipidemic activity measured by increase in HDL/total cholesterol ratio in golden syrian hamster at 25 mg/kg relative to control; procedure, shortened: as §2
Syrian golden hamster [24] = assay: Antihyperlipidemic activity measured by cholesterol level in golden syrian hamster at 25 mg/kg; procedure, shortened: as §2
Syrian golden hamster [25] = assay: Antihyperlipidemic activity measured by free fatty acid level in golden syrian hamster at 25 mg/kg; procedure, shortened: as §1
Syrian golden hamster [26] = assay: Antihyperlipidemic activity measured by decrease in cholesterol level in golden syrian hamster at 25 mg/kg relative to control; design: scale not given: the % may be the effect or the level left; procedure, shortened: as §2
Syrian golden hamster [27] = assay: Antihyperlipidemic activity measured by glycerol level in golden syrian hamster at 25 mg/kg; procedure, shortened: as §1
Syrian golden hamster [28] = assay: Antihyperlipidemic activity measured by decrease in glycerol level in golden syrian hamster at 100 mg/kg, po relative to control; design: scale not given: the % may be the effect or the level left; procedure, shortened: as §1

SMILES | Activity (Syrian golden hamster [1]) | Activity (Syrian golden hamster [2]) | Activity (Syrian golden hamster [3]) | Activity (Syrian golden hamster [4]) | Activity (Syrian golden hamster [5]) | Ratio (Syrian golden hamster [6]) | Activity (Syrian golden hamster [7]) | Activity (Syrian golden hamster [8]) | Activity (Syrian golden hamster [9]) | Activity (Syrian golden hamster [11]) | Activity (Syrian golden hamster [13]) | Activity (Syrian golden hamster [14]) | Activity (Syrian golden hamster [28]) | further results
OC[C@H]1O[C@@H](O[C@H]2[C@H](O)[C@@H](CO)O[C@]2(O)CO)[C@H](O)[C@@H](O)[C@H]1O | 0.82 mM | 52% | 450 µM | 17.59 mM | 38% | 0.21 | 16% | 3.6 mM | 52% | 6.88 mM |  |  |  | Activity (Syrian golden hamster [10]): 22%
C[C@@H]1O[C@@H](O[C@H]2[C@H](O)[C@@H](CO)O[C@]2(O)CO)[C@H](O)[C@H](O)[C@H]1O | 1.11 mM |  | 833.12 µM | 8.82 mM |  | 0.35 |  | 3.1 mM |  | 14.17 mM | 24% | 30% |  | Activity (Syrian golden hamster [12]): 32%; Activity (Syrian golden hamster [15]): 15%
OC[C@H]1O[C@](O)(CO)[C@@H](O[C@@H]2O[C@H](CO)[C@@H](O[C@H]3O[C@H](CO)[C@@H](O)[C@H](O)[C@H]3O)[C@H](O)[C@H]2O)[C@@H]1O | 0.82 mM | 11% | 726.74 µM | 11.38 mM |  | 0.3 | 11% | 3.43 mM |  | 12.76 mM |  | 12% |  | 
OC[C@H]1O[C@@H](O[C@H]2[C@H](O)[C@@H](O)[C@H](O[C@H]3[C@H](O)[C@@H](CO)O[C@]3(O)CO)O[C@@H]2CO)[C@H](O)[C@@H](O)[C@H]1O | 0.75 mM | 47% | 670.62 µM | 10.55 mM | 8% | 0.34 | 15% | 3.55 mM |  | 7.61 mM | 9% | 25% | 11% | Activity (Syrian golden hamster [16]): 5%; Ratio (Syrian golden hamster [17]): 0.3; Activity (Syrian golden hamster [18]): 44%; Activity (Syrian golden hamster [19]): 17%; Activity (Syrian golden hamster [20]): 7.96 mM; Activity (Syrian golden hamster [21]): 21%; Activity (Syrian golden hamster [22]): 3.28 mM; Activity (Syrian golden hamster [23]): 11%; Activity (Syrian golden hamster [24]): 11.02 mM; Activity (Syrian golden hamster [25]): 0.572 mM; Activity (Syrian golden hamster [26]): 5%; Activity (Syrian golden hamster [27]): 0.7 mM
OC[C@H]1O[C@@](CO)(O[C@H]2O[C@H](CO)[C@@H](O)[C@H](O)[C@H]2O)[C@@H](O[C@H]2O[C@H](CO)[C@@H](O)[C@H](O)[C@H]2O)[C@@H]1O [MELEZITOSE] | 0.71 mM | 51% | 510.7 µM | 13 mM | 30% | 0.38 | 59% | 4.95 mM | 12% | 6.98 mM |  | 41% | 15% | 
OC[C@H]1O[C@H](OC[C@H]2O[C@H](O[C@]3(CO)O[C@H](CO)[C@@H](O)[C@@H]3O)[C@H](O)[C@@H](O)[C@@H]2O)[C@H](O)[C@@H](O)[C@H]1O [RAFFINOSE] | 0.86 mM | 44% | 540.49 µM | 7.55 mM | 25% | 0.45 | 10% | 3.41 mM |  | 8.06 mM | 35% | 66% |  | 
